What was measured:
B2 bradykinin receptor = biological target: T1, B2 bradykinin receptor (Homo sapiens, UniProt P30411); test: Agonist activity at bradykinin B2 receptor (unknown origin)
T1 sequence (P30411 whole entry): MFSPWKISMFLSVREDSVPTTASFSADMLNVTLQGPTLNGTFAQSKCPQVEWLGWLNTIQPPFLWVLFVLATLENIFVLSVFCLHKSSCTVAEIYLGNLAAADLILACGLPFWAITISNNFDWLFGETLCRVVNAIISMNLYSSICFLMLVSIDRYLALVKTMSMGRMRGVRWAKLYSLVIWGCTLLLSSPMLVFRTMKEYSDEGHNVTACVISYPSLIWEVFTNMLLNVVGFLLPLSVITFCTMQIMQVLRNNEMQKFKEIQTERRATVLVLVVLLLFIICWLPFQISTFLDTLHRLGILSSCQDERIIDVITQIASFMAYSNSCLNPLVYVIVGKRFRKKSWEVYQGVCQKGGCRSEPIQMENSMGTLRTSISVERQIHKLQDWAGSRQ

MCF7 = test: Antiproliferative activity against human MCF7 cells assessed as cell viability after 24 hrs; format: functional, cell-based; conditions: MCF7, 24 h
Summary of the method: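 MCF-7 cells (ATCC) kept in DMEM with 10% FBS, 1.0 mM pyruvate, 2 mM L-glutamine and penicillin at 37 °C, 5% CO2. Cells grown to 60–70% confluence, then given fresh medium and compound (DMSO stock diluted in medium) at 0–200 μM for 24 h with serum. Surviving cells counted manually. IC50 from a non-linear fit of % living cells vs log concentration. Triplicate, mean ± SD.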

MDA-MB-231 = test: Antiproliferative activity against human MDA-MB-231 cells assessed as cell viability after 24 hrs; format: functional, cell-based; conditions: MDA-MB-231, 24 h

`COc1nc2c(OCc3c(Cl)ccc(N(C)C(=O)CNC(=O)/C=C/c4ccc(NC(C)=O)nc4)c3Cl)cccc2n1Cc1ccccn1` was tested, and the IC50 (B2 bradykinin receptor) was 0.00068 µM.
Work on `CNC(=O)c1ccc(/C=C/C(=O)O)cc1` yielded an IC50 (MCF7) of 2.12 µM and an IC50 (MDA-MB-231) of 86 µM.
`Cc1cc(OCc2ccccn2)c2cccc(O)c2n1` was tested, and the IC50 (MCF7) was 0.16 µM and the IC50 (MDA-MB-231) was 450 µM.
With `CC1=C(/C=C/C(C)=C/C=C/C(C)=C/C(=O)NCC(=O)N(C)c2ccc(Cl)c(COc3cccc4c(OCc5ccccn5)cc(C)nc34)c2Cl)C(C)(C)CCC1` the IC50 (MCF7) was 65 µM and the IC50 (MDA-MB-231) was 193 µM.
With `COc1cc(/C=C/C(=O)NCC(=O)N(C)c2ccc(Cl)c(COc3cccc4c(OCc5ccccn5)cc(C)nc34)c2Cl)ccc1O` the IC50 (MCF7) was 0.33 µM and the IC50 (MDA-MB-231) was 5.9 µM.
With `CN(C(=O)CN1C(=O)c2ccccc2C1=O)c1ccc(Cl)c(CO)c1Cl` the IC50 (MCF7) was 53 µM and the IC50 (MDA-MB-231) was 0.78 µM.
With `Cc1cc(OCc2ccccn2)c2cccc(N)c2n1` the IC50 (MCF7) was 0.86 µM and the IC50 (MDA-MB-231) was 22 µM.
In the case of `CNC(=O)c1ccc(/C=C/C(=O)NCc2cn(-c3ccc(Cl)c(CNc4cccc5c(OCc6ccccn6)cc(C)nc45)c3Cl)nn2)cc1`, the IC50 (MCF7) is reported as 0.73 µM and the IC50 (MDA-MB-231) is reported as 0.43 µM.
Work on `CC1=C(/C=C/C(C)=C/C=C/C(C)=C/C(=O)NCC(=O)N(C)c2ccc(Cl)c(CNc3cccc4c(OCc5ccccn5)cc(C)nc34)c2Cl)C(C)(C)CCC1` yielded an IC50 (MCF7) of 64 µM and an IC50 (MDA-MB-231) of 0.005 µM.
Molecule `O=C1c2ccccc2C(=O)N1Cc1cn(-c2ccc(Cl)c(CO)c2Cl)nn1` has an IC50 (MCF7) of 0.07 µM and an IC50 (MDA-MB-231) of 520 µM.
Work on `Cc1cc(OCc2ccccn2)c2cccc(OCc3cccc(Oc4ccccc4)c3)c2n1` yielded an IC50 (MCF7) of 407 µM and an IC50 (MDA-MB-231) of 6.97 µM.
`CNC(=O)c1ccc(/C=C/C(=O)NCC(=O)N(C)c2ccc(Cl)c(CNc3cccc4c(OCc5ccccn5)cc(C)nc34)c2Cl)cc1` was tested, and the IC50 (MCF7) was 1.21 µM and the IC50 (MDA-MB-231) was 5.94e-05 µM.
`CNC(=O)c1ccc(/C=C/C(=O)NCc2cn(-c3ccc(Cl)c(COc4cccc5c(OCc6ccccn6)cc(C)nc45)c3Cl)nn2)cc1` was tested, and the IC50 (MCF7) was 91 µM and the IC50 (MDA-MB-231) was 200 µM.
Work on `CNC(=O)c1ccc(/C=C/C(=O)NCC(=O)N(C)c2ccc(Cl)c(CO)c2Cl)cc1` yielded an IC50 (MCF7) of 0.93 µM and an IC50 (MDA-MB-231) of 650 µM.
`CNC(=O)c1ccc(/C=C/C(=O)NCC(=O)N(C)c2ccc(Cl)c(COc3cccc4c(OCc5ccccn5)cc(C)nc34)c2Cl)cc1` showed an IC50 (MCF7) of 2.14 µM and an IC50 (MDA-MB-231) of 0.08 µM.
For `Cc1nc(NC(=O)N2CCC[C@H]2C(N)=O)sc1-c1ccnc(C(C)(C)C(F)(F)F)c1` [ALPELISIB], the IC50 (MDA-MB-231) was 62.9 µM.
`CC(C)C[C@H](NC(=O)[C@H](Cc1ccccc1)NC(=O)c1cnccn1)B(O)O` [BORTEZOMIB] was tested, and the IC50 (MDA-MB-231) was 0.003 µM.
Work on `O=P1(N(CCCl)CCCl)NCCCO1` (stereo unspecified) [CYCLOPHOSPHAMIDE ANHYDROUS] yielded an IC50 (MDA-MB-231) of 196 µM.
For `CC(=O)O[C@@]12CO[C@@H]1C[C@H](O)[C@@]1(C)C(=O)[C@H](O)C3=C(C)[C@@H](OC(=O)[C@H](O)[C@@H](NC(=O)OC(C)(C)C)c4ccccc4)C[C@@](O)([C@@H](OC(=O)c4ccccc4)[C@H]21)C3(C)C` [DOCETAXEL ANHYDROUS], the IC50 (MDA-MB-231) was 0.01 µM.
`COc1cccc2c1C(=O)c1c(O)c3c(c(O)c1C2=O)C[C@@](O)(C(=O)CO)C[C@@H]3O[C@H]1C[C@H](N)[C@H](O)[C@H](C)O1` [DOXORUBICIN] gave an IC50 (MDA-MB-231) of 0.1 µM.
In the case of `COc1cccc2c1C(=O)c1c(O)c3c(c(O)c1C2=O)C[C@@](O)(C(=O)CO)C[C@@H]3O[C@H]1C[C@H](N)[C@@H](O)[C@H](C)O1` [EPIRUBICIN], the IC50 (MDA-MB-231) is reported as 0.15 µM.
Work on `COc1cc(/C=C/C(=O)O)ccc1O` [FERULATE] yielded an IC50 (MCF7) of 0.36 µM and an IC50 (MDA-MB-231) of 15 µM.
In the case of `O=c1[nH]cc(F)c(=O)[nH]1` [FLUOROURACIL], the IC50 (MDA-MB-231) is reported as 66.6 µM.
With `CC(=O)Nc1ccc(/C=C/C(=O)NCC(=O)N(C)c2ccc(Cl)c(COc3cccc4ccc(C)nc34)c2Cl)cn1` [FR-173657] the IC50 (MDA-MB-231) was 20 µM.
Molecule `C[C@]12CC[C@@H]3c4ccc(O)cc4C[C@@H](CCCCCCCCC[S+]([O-])CCCC(F)(F)C(F)(F)F)[C@H]3[C@@H]1CC[C@@H]2O` (stereo partly specified) [FULVESTRANT] has an IC50 (MDA-MB-231) of 196 µM.
With `Nc1ccn([C@@H]2O[C@H](CO)[C@@H](O)C2(F)F)c(=O)n1` [GEMCITABINE] the IC50 (MDA-MB-231) was 2.1 µM.
`CS(=O)(=O)CCNCc1ccc(-c2ccc3ncnc(Nc4ccc(OCc5cccc(F)c5)c(Cl)c4)c3c2)o1` [LAPATINIB] gave an IC50 (MDA-MB-231) of 10.6 µM.
In the case of `O=C(c1cc(Cc2n[nH]c(=O)c3ccccc23)ccc1F)N1CCN(C(=O)C2CC2)CC1` [OLAPARIB], the IC50 (MDA-MB-231) is reported as 62.5 µM.
For `CC(=O)O[C@H]1C(=O)[C@@]2(C)[C@H]([C@H](OC(=O)c3ccccc3)[C@]3(O)C[C@H](OC(=O)[C@H](O)[C@@H](NC(=O)c4ccccc4)c4ccccc4)C(C)=C1C3(C)C)[C@]1(OC(C)=O)CO[C@@H]1C[C@@H]2O` [PACLITAXEL], the IC50 (MDA-MB-231) was 0.9 µM.
`CC(=O)c1c(C)c2cnc(Nc3ccc(N4CCNCC4)cn3)nc2n(C2CCCC2)c1=O` [PALBOCICLIB] showed an IC50 (MDA-MB-231) of 14.6 µM.
`CN(C)C(=O)c1cc2cnc(Nc3ccc(N4CCNCC4)cn3)nc2n1C1CCCC1` [RIBOCICLIB] was tested, and the IC50 (MDA-MB-231) was 27.3 µM.
`CO[C@H]1C[C@@H]2CC[C@@H](C)[C@@](O)(O2)C(=O)C(=O)N2CCCC[C@H]2C(=O)O[C@H]([C@H](C)C[C@@H]2CC[C@@H](O)[C@H](OC)C2)CC(=O)[C@H](C)/C=C(\C)[C@@H](O)[C@@H](OC)C(=O)[C@H](C)C[C@H](C)/C=C/C=C/C=C/1C` [SIROLIMUS] was tested, and the IC50 (MDA-MB-231) was 0.9 µM.
Work on `CC/C(=C(\c1ccccc1)c1ccc(OCCN(C)C)cc1)c1ccccc1` [TAMOXIFEN] yielded an IC50 (MDA-MB-231) of 69.7 µM.
Work on `CC1=C(/C=C/C(C)=C/C=C/C(C)=C/C(=O)O)C(C)(C)CCC1` [TRETINOIN] yielded an IC50 (MCF7) of 6.14 µM and an IC50 (MDA-MB-231) of 16 µM.
Work on `CC[C@]1(O)C[C@@H]2CN(CCc3c([nH]c4ccccc34)[C@@](C(=O)OC)(c3cc4c(cc3OC)N(C)[C@H]3[C@@](O)(C(=O)OC)[C@H](OC(C)=O)[C@]5(CC)C=CCN6CC[C@]43[C@@H]65)C2)C1` [VINBLASTINE] yielded an IC50 (MDA-MB-231) of 0.024 µM.

Source: ChEMBL document CHEMBL4732084, “Potent antiproliferative activity of bradykinin B2 receptor selective agonist FR-190997 and analogue structures thereof: A paradox resolved?” (Eur J Med Chem, 2021)
